IDH1 mut inh – blocks human IDH1 R132H reductase activity; O75874; diaphorase/resazurin fluorescence, 60 min; inhibition, % at 10 µM; 70,000 compounds, 0.18% hits; in the data active means inhibition above about 34%; inconclusive means no clear call, values can overlap the other calls; inactive means below about 11%
Target sequence (O75874 whole entry R132H): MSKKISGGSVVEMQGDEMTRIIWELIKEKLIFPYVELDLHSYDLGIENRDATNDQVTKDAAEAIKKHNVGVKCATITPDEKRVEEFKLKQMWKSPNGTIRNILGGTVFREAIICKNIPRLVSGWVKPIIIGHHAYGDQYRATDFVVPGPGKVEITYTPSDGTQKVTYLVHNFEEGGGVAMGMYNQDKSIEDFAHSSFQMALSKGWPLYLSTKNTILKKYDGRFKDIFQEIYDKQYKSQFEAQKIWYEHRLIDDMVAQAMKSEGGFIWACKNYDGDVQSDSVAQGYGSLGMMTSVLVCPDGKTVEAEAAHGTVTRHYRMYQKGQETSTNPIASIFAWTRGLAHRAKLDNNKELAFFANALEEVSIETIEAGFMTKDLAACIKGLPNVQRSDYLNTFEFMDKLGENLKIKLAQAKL
T cruzi growth-1 – blocks T. cruzi growth in NIH3T3 culture. T. cruzi beta-gal in NIH3T3, GalScreen luminescence, 90 h. inhibition, % at 8.34 µM. 77,000 compounds, 5.9% hits. AID 624255;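 active means mean inhibition above about 93%, with at least 55% of replicates each passing it, limit read from the data, passing the limit was not always enough; inconclusive means only one of those two conditions holds; inactive means neither condition holds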
Pf Dd2 growth – P. falciparum Dd2 growth inhibition; SYBR Green, 72 h; stronger effect = lower value; activity change, % at 10 µM; 94,000 compounds, 2.3% hits; AID 1159554; in the data active means activity change below about -80%; inconclusive means no clear call, values can overlap the other calls
KDM4C inh – inhibitors of human demethylase GASC-1 KDM4C. GST-KDM4C 2-372, H3K9me3 peptide, LANCE TR-FRET. inhibition, % at 12.5 µM. 96,000 compounds, 0.15% hits. Q9H3R0;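 active means mean replicate inhibition above about 25%, with at least 55% of replicates also reaching it, limit read from the data, passing the limit was not always enough; inconclusive means only one of those two conditions met; inactive means neither condition met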
Target sequence (Q9H3R0 2-372 limits assumed): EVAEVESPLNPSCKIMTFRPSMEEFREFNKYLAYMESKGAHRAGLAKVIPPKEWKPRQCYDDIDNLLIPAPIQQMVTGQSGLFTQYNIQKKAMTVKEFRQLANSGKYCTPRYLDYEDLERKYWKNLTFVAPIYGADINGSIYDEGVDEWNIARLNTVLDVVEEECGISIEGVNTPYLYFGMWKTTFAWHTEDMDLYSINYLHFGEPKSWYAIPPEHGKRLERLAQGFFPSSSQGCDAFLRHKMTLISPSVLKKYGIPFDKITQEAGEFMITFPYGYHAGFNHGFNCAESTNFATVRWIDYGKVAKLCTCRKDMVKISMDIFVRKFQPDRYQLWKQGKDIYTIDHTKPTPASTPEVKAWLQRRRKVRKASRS
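Compound: one test concentration per compound; Material: GST-GASC-1 enzyme fragment 2-372; Amount: GASC-1 enzyme at 10 nM final in reaction; Also added: H3K9me3 peptide substrate, Fe(II), 2-oxoglutarate; Technique: LANCE TR-FRET; Times: 30 min demethylation and 1 h detection at room temperature.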
T cruzi growth-2 – blocks T. cruzi growth in NIH3T3 host cells | shares compounds with T cruzi growth-1 | T. cruzi beta-gal in NIH3T3, GalScreen luminescence, 90 h | inhibition, % at 8.35 µM | 5,600 compounds, 72% hits;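 active means mean replicate inhibition above about 95% and at least 55% of replicates individually reaching it, limit read from the data; inconclusive means only one of the two criteria is met; inactive means neither criterion is met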
T cruzi growth-3 – Trypanosoma cruzi proliferation inhibition. 5,600 compounds, 21% hits. T. cruzi beta-gal in NIH3T3, GalScreen luminescence, 90 h. inhibition, % at 2.09 µM. shares compounds with T cruzi growth-1. AID 651740;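 active means mean inhibition above about 95%, with at least 55% of replicates also reaching it, limit read from the data; inconclusive means meets just one of the two conditions; inactive means meets neither condition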
NIH3T3 tox – NIH/3T3 (mouse) viability loss. shares compounds with T cruzi growth-1. NIH/3T3 viability, CellTiter-Glo ATP luminescence, 90 h. cytotoxicity (signal decrease), % at 8.35 µM. 5,600 compounds, 14% hits. AID 651742;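 active means mean signal decrease across replicates above about 35% based on untreated-well scatter, with enough replicates individually passing, limit read from the data; inconclusive means no rule stated though some were filed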
NIH3T3 tox 2 – kills mouse NIH/3T3 fibroblasts; shares compounds with T cruzi growth-1; NIH/3T3 viability, CellTiter-Glo ATP luminescence, 90 h; inhibition, % at 24.9 µM; 5,600 compounds, 56% hits;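 active means mean loss of cell viability signal at or above a set limit, and enough replicates individually reaching it; inconclusive means meets only the mean limit or only the replicate share; inactive means meets neither condition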
Of the large screens only hits and unclear results are named; the others gave an inactive call (follow-up assays come after a bar, where shown). A selection: hits, their analogues and other compounds. The true share with any hit is near 5.8%.

C[C@H]1CN([C@@H](C)CO)C(=O)c2cc(NC(=O)Cc3cn(C)c4ccccc34)ccc2O[C@H]1CN(C)Cc1ccc(C(F)(F)F)cc1	T cruzi growth-1 inconclusive | T cruzi growth-2 101 | T cruzi growth-3 inactive | NIH3T3 tox inactive | NIH3T3 tox 2 inactive
COc1ccccc1-c1cnc2c(c1)C(=O)N([C@@H](C)CO)C[C@@H](C)[C@@H](CN(C)Cc1cccc(F)c1)O2	T cruzi growth-1 inconclusive | T cruzi growth-2 inactive | T cruzi growth-3 inactive | NIH3T3 tox inactive | NIH3T3 tox 2 51.9
C[C@H](CO)N1C[C@H](C)[C@H](CN(C)S(=O)(=O)c2ccccc2)OCCCC[C@H](C)Oc2ccc(NC(=O)Nc3cccc4ccccc34)cc2C1=O	none
C[C@H](CO)N1C[C@H](C)[C@@H](CN(C)Cc2ccccc2)OCCCC[C@H](C)Oc2ccc(NC(=O)NC3CCCCC3)cc2C1=O	T cruzi growth-1 inconclusive (no result: IDH1 mut inh) | T cruzi growth-2 inconclusive | T cruzi growth-3 inactive | NIH3T3 tox inactive | NIH3T3 tox 2 48
C[C@@H]1CCCCO[C@H](CN(C)S(=O)(=O)c2ccccc2)[C@H](C)CN([C@H](C)CO)C(=O)c2cc(NC(=O)Nc3cccc4ccccc34)ccc2O1	T cruzi growth-1 108 | T cruzi growth-2 106 | T cruzi growth-3 110 | NIH3T3 tox inactive | NIH3T3 tox 2 inconclusive
C[C@H]1CCCCO[C@@H](CN(C)Cc2ccccc2)[C@@H](C)CN([C@@H](C)CO)C(=O)c2cc(NC(=O)NC3CCCCC3)ccc2O1	none
C[C@@H]1CN([C@@H](C)CO)S(=O)(=O)c2ccc(-c3cccc(F)c3)cc2O[C@H]1CN(C)C(=O)Nc1cc(F)ccc1F	T cruzi growth-1 115 | T cruzi growth-2 101 | T cruzi growth-3 inactive | NIH3T3 tox 51 | NIH3T3 tox 2 57
COc1ccc(C#Cc2ccc3c(c2)[C@H]2[C@H](CCN2C(=O)C2CCC2)[C@H](CO)N3)cc1	Pf Dd2 growth inconclusive (no result: IDH1 mut inh, T cruzi growth-1)
Cc1ccc(-c2nn(CCC(=O)Nc3cccc(Cl)c3)c(=O)c3ccccc23)cc1	none (no result: T cruzi growth-1, Pf Dd2 growth, KDM4C inh)
COc1ccc(C#Cc2ccc3c(c2)O[C@H](CN(C)S(=O)(=O)c2ccccc2F)[C@H](C)CN([C@H](C)CO)S3(=O)=O)cc1	T cruzi growth-1 124 | T cruzi growth-2 109 | T cruzi growth-3 107 | NIH3T3 tox inactive | NIH3T3 tox 2 33
C[C@H](CO)N1C[C@H](C)[C@@H](CN(C)Cc2ccc(Cl)c(Cl)c2)OCCCC[C@H](C)Oc2ccc(NC(=O)Nc3cccc4ccccc34)cc2C1=O	T cruzi growth-1 122.4 (no result: IDH1 mut inh) | T cruzi growth-2 110.6 | T cruzi growth-3 106.1 | NIH3T3 tox inactive | NIH3T3 tox 2 inactive
Cc1cc(Br)ccc1NC(=O)Cn1ccc([N+](=O)[O-])n1	none (no result: T cruzi growth-1, Pf Dd2 growth, KDM4C inh)
C[C@H]1CN([C@@H](C)CO)C(=O)c2cc(/C=C/c3ccccc3)cnc2O[C@H]1CN(C)Cc1ccc2c(c1)OCO2	none
Cc1ccc(-c2csc3ncnc(SCC(=O)Nc4ccccc4C(C)C)c23)cc1	none (no result: T cruzi growth-1, Pf Dd2 growth, KDM4C inh)
COc1ccc([N+](=O)[O-])cc1NC(=O)CN(c1ccc(Cl)c(Cl)c1)S(C)(=O)=O	none (no result: T cruzi growth-1, Pf Dd2 growth, KDM4C inh)
C[C@@H]1CCCCO[C@@H](CN(C)Cc2ccc(C(=O)O)cc2)[C@H](C)CN([C@H](C)CO)C(=O)c2cc(NC(=O)C3CCCCC3)ccc2O1	none
CCn1c(SCC(=O)Nc2ccc(Cl)cc2Cl)nnc1-c1ccccc1	none (no result: T cruzi growth-1, Pf Dd2 growth, KDM4C inh)
C/C=C/c1ccc2c(c1)O[C@H](CN(C)Cc1ccccc1F)[C@H](C)CN([C@H](C)CO)S2(=O)=O	T cruzi growth-1 109 | T cruzi growth-2 102 | T cruzi growth-3 inactive | NIH3T3 tox inactive | NIH3T3 tox 2 105
COc1ccccc1C#Cc1ccc([C@H]2[C@H]3CN(C(=O)C4CCCC4)CCCCN3[C@H]2CO)cc1	T cruzi growth-1 114.3 (no result: IDH1 mut inh, KDM4C inh) | T cruzi growth-2 inactive | T cruzi growth-3 inactive | NIH3T3 tox inactive | NIH3T3 tox 2 53.8
O=[N+]([O-])c1cc(C(F)(F)F)ccc1N(CCO)CCO	none (no result: T cruzi growth-1, Pf Dd2 growth, KDM4C inh)
CCCC#Cc1ccc2c(c1)O[C@H](CN(C)S(=O)(=O)c1cccc(F)c1)[C@H](C)CN([C@H](C)CO)S2(=O)=O	T cruzi growth-1 121.6 | T cruzi growth-2 103.1 | T cruzi growth-3 108.3 | NIH3T3 tox inactive | NIH3T3 tox 2 75.5
CN(C)C(=O)c1cccc(-c2ccc([C@@H]3[C@H](CO)N4CCCCN(C(=O)C5CCC5)C[C@@H]34)cc2)c1	T cruzi growth-1 104.4 (no result: IDH1 mut inh) | T cruzi growth-2 inactive | T cruzi growth-3 inactive | NIH3T3 tox inactive | NIH3T3 tox 2 inactive
C[C@@H]1CCCCO[C@@H](CN(C)Cc2ccc(C(F)(F)F)cc2)[C@H](C)CN([C@@H](C)CO)C(=O)c2cc(NC(=O)C3CCCCC3)ccc2O1	T cruzi growth-1 113.8 | T cruzi growth-2 102.2 | T cruzi growth-3 111.7 | NIH3T3 tox inactive | NIH3T3 tox 2 inactive
N#C[C@@H]1N[C@@H](CO)[C@@H]1c1ccc(-c2ccccc2F)cc1	T cruzi growth-1 inconclusive (no result: IDH1 mut inh) | T cruzi growth-2 inactive | T cruzi growth-3 inactive | NIH3T3 tox inactive | NIH3T3 tox 2 inactive
Cc1cc(Cl)ccc1NC(=O)CN(C)S(=O)(=O)c1ccc(F)cc1	none (no result: T cruzi growth-1, Pf Dd2 growth, KDM4C inh)
COc1cccc(NC(=O)CCc2nc(-c3ccc(C)cc3)no2)c1	none (no result: T cruzi growth-1, Pf Dd2 growth, KDM4C inh)
C[C@@H]1CN([C@H](C)CO)S(=O)(=O)c2ccc(-c3cccc(F)c3)cc2O[C@H]1CN(C)C(=O)Nc1cc(F)ccc1F	T cruzi growth-1 115 | T cruzi growth-2 96 | T cruzi growth-3 inactive | NIH3T3 tox 64 | NIH3T3 tox 2 81
COCC(=O)Nc1ccc2c(c1)[C@H]1C[C@@H](CC(=O)NCc3ccc(-c4ccccc4)cc3)O[C@@H](CO)[C@H]1O2	none
N#Cc1cccc(-c2ccc3c(c2)[C@@H]2[C@@H](CCN2S(=O)(=O)c2ccccc2F)[C@H](CO)N3)c1	T cruzi growth-1 107.8 (no result: IDH1 mut inh) | T cruzi growth-2 106.3 | T cruzi growth-3 inactive | NIH3T3 tox 45.7 | NIH3T3 tox 2 92.2
C[C@H](CO)N1C[C@H](C)[C@H](CN(C)C(=O)NC2CCCCC2)Oc2cc(C#Cc3ccc(F)cc3)ccc2S1(=O)=O	none
C[C@@H]1CN([C@@H](C)CO)C(=O)c2cc(NC(=O)Cc3ccccc3)ccc2O[C@H]1CN(C)CC1CCCCC1	T cruzi growth-1 inconclusive (no result: IDH1 mut inh) | T cruzi growth-2 inactive | T cruzi growth-3 inactive | NIH3T3 tox inactive | NIH3T3 tox 2 inactive
Cc1noc(C)c1S(=O)(=O)N(C)C[C@@H]1OCCCC[C@@H](C)Oc2ccc(NC(=O)Nc3ccc(C(F)(F)F)cc3)cc2C(=O)N([C@H](C)CO)C[C@@H]1C	none (no result: IDH1 mut inh)
COc1ccc(C#Cc2ccc3c(c2)[C@H]2[C@H](CCN2C(=O)C2CCCCC2)[C@H](CO)N3)cc1	none (no result: IDH1 mut inh)

Source: PubChem BioAssay (Broad Institute)
